# RAD54 branch – inhibitors of human RAD54 branch migration; RAD54 Holliday junction branch migration, FAM/BHQ fluorescence; inhibition, % at 10.4 µM; 0.14% of 360,000 active; AID 602329;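 active = mean normalized replicate activity at least 40 and at least half of replicates scoring 40 or more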;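 note: 0% = median of neutral control wells and 100% = median of positive control wells; inhibitors cause a drop in the FAM fluorescence signal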
# S100A4 inh HTS – S100A4-myosin IIA interaction inhibition; P26447; S100A4/TAMRA-MyoIIA peptide fluorescence polarization; inhibition, % at 10.7 µM; 0.14% of 360,000 active; AID 652163;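 active = mean inhibition of at least 70% across replicates, with every replicate also reaching that level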
#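 Test system: S100A4 monomer protein; Medium: HEPES pH 7.2 with CaCl2, KCl, NaCl, DTT, Triton; Probe or stimulus: TAMRA-labelled myosin IIA heavy-chain peptide probe, 5 nM; Doses: one dose per compound; Times: polarization read 5 min after assay mix addition, stable 5–60 min; Benchmarks: neutral control DMSO, positive control TFP.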
# Casp6 inh – caspase-6 (human) enzyme inhibition. P55212. purified caspase-6, Z-VEID-R110 cleavage fluorescence. inhibition, % at 12.5 µM. 0.53% of 350,000 active;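 active = mean inhibition across replicates at least about 35%, with every replicate also reaching that limit, limit read from the data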;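 note: 0% = median of neutral control wells and 100% = no fluorescence left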
# XiGFP reactiv – reactivates the inactive X chromosome in mouse fibroblasts. XiGFP mouse fibroblasts, % GFP-positive cells imaging, 3 d; cells co-treated with 5-aza-dC sensitizer; scaled so ellipticine positive control = 100%. activation, % at 7.58 µM. 0.055% of 360,000 active;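 active = mean normalized replicate activation at least 10% and every replicate at or above 10%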;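 note: 0% = median of on-plate neutral control wells and 100% = ellipticine 6 µM median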
#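 Material: XiGFP fibroblasts, SV40-immortalized; Buffer or medium: DMEM containing 5-aza-dC; Compound dosing: single point; Times: 3 days compound exposure.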
# AF4-AF9 inh – MLL-AF4/AF9 protein interaction inhibition; P42568; AlphaScreen, biotin-AF4 peptide binding to FLAG-AF9; inhibition, % at 10 µM; 0.47% of 350,000 active; AID 651704;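 active = every replicate reaching a set inhibition limit, whatever the replicate mean, cut at about 25% in these data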;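 note: 0% = plate neutral control median and 100% = total signal loss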
# Target sequence (P42568 whole entry, looked up): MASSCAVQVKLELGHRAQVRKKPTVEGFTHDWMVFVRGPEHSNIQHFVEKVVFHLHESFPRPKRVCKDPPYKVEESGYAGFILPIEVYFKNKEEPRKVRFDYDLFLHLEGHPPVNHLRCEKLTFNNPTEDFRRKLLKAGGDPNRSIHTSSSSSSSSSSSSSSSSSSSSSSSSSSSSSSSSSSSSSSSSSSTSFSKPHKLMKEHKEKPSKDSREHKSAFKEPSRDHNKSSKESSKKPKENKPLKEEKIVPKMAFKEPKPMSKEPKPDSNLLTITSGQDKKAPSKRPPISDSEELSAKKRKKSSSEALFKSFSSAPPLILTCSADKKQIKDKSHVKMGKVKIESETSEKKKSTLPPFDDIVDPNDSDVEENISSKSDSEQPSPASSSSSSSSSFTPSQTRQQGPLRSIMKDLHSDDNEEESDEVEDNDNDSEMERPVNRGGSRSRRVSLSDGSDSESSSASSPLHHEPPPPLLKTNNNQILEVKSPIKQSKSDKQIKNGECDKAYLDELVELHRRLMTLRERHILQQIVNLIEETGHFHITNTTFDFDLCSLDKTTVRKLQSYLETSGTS
# RAD52 inh – inhibitors of human RAD52 DNA annealing | P43351 | recombinant RAD52 DNA annealing, FRET fluorescence | inhibition, % at 18.7 µM | 0.46% of 360,000 active | AID 651710;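 active = every replicate showing at least 50% inhibition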
# Numbers without * were called inactive; / = no result shown; ! = not active in a repeat. This is a sample that favours compounds with a hit; in the whole collection about 1.3% have one here.
SMILES,RAD54 branch,S100A4 inh HTS,Casp6 inh,XiGFP reactiv,AF4-AF9 inh,RAD52 inh
COc1ccc(Cl)cc1C(=O)Nc1cc(=O)n(C)c(=O)n1C,-1,-12,0,0,49*,-5
O=C(NCC[C@@H]1CC[C@@H](NC(=O)Nc2cc(F)ccc2F)[C@H](CO)O1)Nc1ccc(F)cc1,16,6,-256,0,22,56*
CCCC#Cc1ccc([C@H]2[C@@H](CO)N3C(=O)CN(C(=O)Nc4ccccc4)C[C@@H]23)cc1,/,1,2,1,-8,-10
COC(=O)c1cccc(-c2ccc(C(c3c(C)[nH][nH]c3=O)c3c(C)[nH][nH]c3=O)o2)c1,2,31,16,0,0,-28
CCOc1nc(-c2ccc(Cl)cc2)nc2ccccc12,/,/,/,0,/,/
O=C(c1cnccn1)N1CC(=O)N2[C@H](CO)[C@@H](c3ccc(-c4ccc(F)cc4)cc3)[C@H]2C1,/,124*,3,0,2,-9
COCCn1c(SCC(=O)Nc2ccccc2OC)nc2c([nH]c3ccccc32)c1=O,-1,0,70*,0,-2,-13
CCOc1ccc(-c2nnc(SCC(=O)N3CCNC3=O)o2)cc1,0,0,-2,0,28*,-5
C[C@H](CO)N1C[C@H](C)[C@@H](CN(C)S(=O)(=O)c2ccc(Cl)cc2)Oc2ccc(NS(=O)(=O)c3ccc(F)cc3)cc2CC1=O,-3,/,/,0,/,/
COc1ccc(S(=O)(=O)N(C)C[C@@H]2Oc3c(NC(=O)C4CC4)cccc3C(=O)N([C@@H](C)CO)C[C@H]2C)cc1,-9,0,1,-1,-2,-2
Cc1noc(C)c1S(=O)(=O)Nc1ccc2c(c1)C(=O)N([C@@H](C)CO)C[C@@H](C)[C@H](CN(C)S(=O)(=O)c1ccc(F)cc1)OCCCC[C@@H](C)O2,-10,33,-2,0,-2,-39
NNC(=O)CC1=NNC(=O)C1,-2,-9,40*,0,-1,-16
Cn1cnc([N+](=O)[O-])c1S(=O)(=O)Nc1ccccc1,3,-2,42*,0,-1,-3
CCOC(=O)CCc1c(C)nc(SCC(=O)O)c(C#N)c1C,0,/,/,/,/,/
[O-][n+]1c2ccccc2[n+]([O-])c2cc(O)ccc21,-4,3,68*,0,10,-6
Cc1cc(C)cc(NC(=O)C2CCN(S(=O)(=O)c3ccc4c(c3)NC(=O)C(C)S4)CC2)c1 (stereo not given),10,-4,-1,0,-2,-12
Cc1ccc(S(=O)(=O)Nc2ccc3c(c2)C(=O)N([C@@H](C)CO)C[C@H](C)[C@@H](CN(C)CC2CCCCC2)OCCCC[C@H](C)O3)cc1,5,-2,1,0,17,55*
O=[N+]([O-])c1cc(Cl)ccc1N1CCCC1,4,-4,-2,1,-3,-8
C[C@@H]1CN([C@H](C)CO)C(=O)c2cc(C#Cc3ccccc3)cnc2O[C@@H]1CN(C)C(=O)c1ccccc1F,-2,74*,2,-1,3,-13
Cc1ncc(CN2CCCC(C(=O)Nc3ccc(-c4ccco4)cc3)C2)cn1 (stereo not given),-8,-5,0,0,40*,-25
C[C@@H]1CN([C@@H](C)CO)S(=O)(=O)c2ccc(-c3ccncc3)cc2O[C@H]1CN(C)C(=O)C1CCC1,/,/,/,-1,/,/
COCC(=O)N1CC2(C1)CN(Cc1cc(F)ccc1F)[C@H](CO)c1[nH]c3cc(OC)ccc3c12,/,17,0,0,-1,-26
Cc1noc(C)c1NC(=O)N(C)C[C@@H]1Oc2ccc(NC(=O)c3ccncc3)cc2CC(=O)N([C@H](C)CO)C[C@@H]1C,0,-23,-1,-1,-1,-19
CC[C@H](C)/C=C(C)/C=C/c1cc2c(cn1)C(=O)[C@@](C)(OC(C)=O)C(O)=C2Cl,-6,-13,51*,/,6,-31
Cc1c(NS(=O)(=O)c2ccc(Cl)c(C(=O)OC(C)C(=O)N3CCOCC3)c2)c(=O)n(-c2ccccc2)n1C (stereo not given),2,-2,3,0,-2,-5
SMILES,RAD54 branch,S100A4 inh HTS,Casp6 inh,XiGFP reactiv,AF4-AF9 inh,RAD52 inh
C[C@@H]1CN([C@@H](C)CO)C(=O)c2cc(NS(=O)(=O)c3cccs3)ccc2O[C@@H](C)CCCCO[C@@H]1CN(C)C(=O)c1ccccc1,-4,10,8,0,1,-12
COc1cccc(-c2ccc(C3[C@@H]4CN(Cc5cccc(F)c5)C[C@H]3N4)cc2)c1 (stereo not given in full),/,-9,1,0,14,53*
Cc1ccc(-c2ccc(C3[C@@H]4CN(S(=O)(=O)c5ccccc5)C[C@H]3N4)cc2)cc1 (stereo not given in full),/,0,-3,0,-4,98*!
CCN1CCN(C(=O)c2ccc(CS(=O)(=O)Cc3ccccc3Cl)o2)CC1,-6,-3,63*,0,-2,-15
C[C@@H]1CN([C@H](C)CO)C(=O)CCCn2nncc2CO[C@@H]1CN(C)Cc1ccc(Oc2ccccc2)cc1,-22,-1,1,0,4,8
NC1(C(=O)O)CSSC1,/,2,4,0,48*,-8
C[C@@H]1CN([C@@H](C)CO)S(=O)(=O)c2ccc(C#CC3CC3)cc2O[C@H]1CN(C)Cc1ccc(F)cc1,-11,-17,2,18*,0,-10
NCC[C@H]1CC[C@@H](NC(=O)CCN2CCCCC2)[C@H](CO)O1,-7,-7,-2,0,59*,6
CN(C)CC/C=C1/c2cc(F)ccc2CSc2ccc(F)cc21,/,/,/,0,/,/
Cc1ccccc1NC(=S)NC12CN3CN(CN(C3)C1)C2,/,0,-26,0,-6,5
COc1cc(C(=O)NC(CCSC)C(=O)OCc2cc([N+](=O)[O-])cc3c2OCOC3)cc(OC)c1OC (stereo not given),/,-3,36*,0,-3,-23
C[C@@H]1CCCCO[C@H](CN(C)Cc2ccc3c(c2)OCO3)[C@@H](C)CN([C@@H](C)CO)C(=O)c2cc(NS(=O)(=O)c3ccccc3)ccc2O1,-5,-3,35*,0,3,26
O=[N+]([O-])c1ccc(C2=NN(c3ccccc3)C(c3ccco3)C2)cc1 (stereo not given),/,-23,-9,86*,1,-40
C[C@H]1CN([C@@H](C)CO)C(=O)CCCn2cc(nn2)CO[C@@H]1CN(C)C(=O)Nc1ccc(N2CCN(C)CC2)cc1,-9,-2,-8,0,-1,55*!
O=C(CN1CCOCC1)NNc1c2ccccc2nc2ccccc12,/,-5,-1,0,6,15
CCCn1cnc2cc(NCc3ccccn3)ccc21,5,-2,2,0,43*,1
C[C@@H]1CN([C@@H](C)CO)C(=O)Cc2cc(NS(=O)(=O)c3cn(C)cn3)ccc2O[C@H]1CN(C)Cc1ccc(C(=O)O)cc1,6,-1,-1,0,-4,4
O=[N+]([O-])c1cc2cccnc2c2ncccc12,10,1,4,0,-1,-16
CC(C)CC#Cc1ccc2c(c1)O[C@@H](CN(C)C(=O)Nc1ccccc1)[C@@H](C)CN([C@H](C)CO)S2(=O)=O,1,117*,-1,0,-13,8
COc1ccc(CN(C)C[C@H]2OCCCC[C@H](C)Oc3ccc(NC(=O)Nc4ccc(C(F)(F)F)cc4)cc3C(=O)N([C@H](C)CO)C[C@@H]2C)cc1,10,-10,0,0,4,53*
